In ChEMBL document CHEMBL4043283, “Discovery and Preclinical Development of IIIM-290, an Orally Active Potent Cyclin-Dependent Kinase Inhibitor” (J Med Chem, 2018):
≈ marks a conversion by molar mass, not a printed value. Calls of active or inactive are those of the source. No cut-off for these calls is given here.

Key:
[1] = target: CDK2/Cyclin A2 (Homo sapiens) (UniProt P24941+P20248); experiment: Inhibition of CDK2/cyclin A (unknown origin) at 0.5 uM using histone H1 as substrate after 30 mins in presence of [33P]-gamma-ATP by filter binding assay relative to control; format: protein-complex assay
[2] = tested on: MIA PaCa-2; experiment: Growth inhibition of human MIAPaCa2 cells after 48 hrs by MTT assay; format: functional; details: MIA PaCa-2, 48 h
Outline: (§1)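 Cancer cell lines sourced from the National Cancer Institute (USA). Cells kept in appropriate growth medium at 37 °C, 95% humidity, 5% CO2. Antiproliferation read by tetrazolium (MTT) assay. GI50 values were determined only for compounds selected after an initial single-concentration screen.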

[3] = tested on: MCF7; experiment: Growth inhibition of human MCF7 cells after 48 hrs by MTT assay; format: functional; details: MCF7, 48 h; outline: as §1
[4] = species on record: Homo sapiens; experiment: Selectivity ratio of IC50 for CDK2/cyclin A (unknown origin) to IC50 for CDK9/cyclin T1 (unknown origin)
[5] = target: Cyclin-dependent kinase 5/CDK5 activator 1 (Homo sapiens, UniProt Q00535); experiment: Inhibition of CDK5/cyclin p25 (unknown origin) after 30 mins in presence of [33P]-gamma-ATP by filter binding assay; format: protein-complex assay
Cyclin-dependent kinase 5/CDK5 activator 1, sequence (Q00535 whole entry): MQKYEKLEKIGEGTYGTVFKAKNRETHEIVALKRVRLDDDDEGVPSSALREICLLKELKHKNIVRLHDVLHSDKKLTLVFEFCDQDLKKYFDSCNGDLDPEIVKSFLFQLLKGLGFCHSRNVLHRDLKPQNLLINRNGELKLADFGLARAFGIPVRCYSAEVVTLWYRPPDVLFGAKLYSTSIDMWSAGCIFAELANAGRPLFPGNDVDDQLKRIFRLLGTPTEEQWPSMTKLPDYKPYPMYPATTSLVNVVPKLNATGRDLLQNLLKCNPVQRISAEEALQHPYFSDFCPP
Cyclin-dependent kinase 5/CDK5 activator 1, sequence (Q15078 whole entry, further chain): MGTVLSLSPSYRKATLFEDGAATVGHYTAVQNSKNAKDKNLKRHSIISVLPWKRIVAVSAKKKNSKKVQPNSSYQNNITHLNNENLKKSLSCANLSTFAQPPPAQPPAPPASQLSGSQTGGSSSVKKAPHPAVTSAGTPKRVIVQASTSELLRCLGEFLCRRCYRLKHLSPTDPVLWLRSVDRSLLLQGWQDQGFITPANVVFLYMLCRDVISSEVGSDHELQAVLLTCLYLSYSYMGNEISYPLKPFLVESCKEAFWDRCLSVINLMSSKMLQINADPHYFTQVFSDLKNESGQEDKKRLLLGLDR

[6] = target: Non-receptor tyrosine-protein kinase TYK2 (Homo sapiens) (UniProt P29597); experiment: Inhibition of partial length wild type human Tyk2 expressed in mammalian expression system at 0.5 uM by KINOMEscan method relative to control
Non-receptor tyrosine-protein kinase TYK2 (Homo sapiens), sequence (P29597 whole entry): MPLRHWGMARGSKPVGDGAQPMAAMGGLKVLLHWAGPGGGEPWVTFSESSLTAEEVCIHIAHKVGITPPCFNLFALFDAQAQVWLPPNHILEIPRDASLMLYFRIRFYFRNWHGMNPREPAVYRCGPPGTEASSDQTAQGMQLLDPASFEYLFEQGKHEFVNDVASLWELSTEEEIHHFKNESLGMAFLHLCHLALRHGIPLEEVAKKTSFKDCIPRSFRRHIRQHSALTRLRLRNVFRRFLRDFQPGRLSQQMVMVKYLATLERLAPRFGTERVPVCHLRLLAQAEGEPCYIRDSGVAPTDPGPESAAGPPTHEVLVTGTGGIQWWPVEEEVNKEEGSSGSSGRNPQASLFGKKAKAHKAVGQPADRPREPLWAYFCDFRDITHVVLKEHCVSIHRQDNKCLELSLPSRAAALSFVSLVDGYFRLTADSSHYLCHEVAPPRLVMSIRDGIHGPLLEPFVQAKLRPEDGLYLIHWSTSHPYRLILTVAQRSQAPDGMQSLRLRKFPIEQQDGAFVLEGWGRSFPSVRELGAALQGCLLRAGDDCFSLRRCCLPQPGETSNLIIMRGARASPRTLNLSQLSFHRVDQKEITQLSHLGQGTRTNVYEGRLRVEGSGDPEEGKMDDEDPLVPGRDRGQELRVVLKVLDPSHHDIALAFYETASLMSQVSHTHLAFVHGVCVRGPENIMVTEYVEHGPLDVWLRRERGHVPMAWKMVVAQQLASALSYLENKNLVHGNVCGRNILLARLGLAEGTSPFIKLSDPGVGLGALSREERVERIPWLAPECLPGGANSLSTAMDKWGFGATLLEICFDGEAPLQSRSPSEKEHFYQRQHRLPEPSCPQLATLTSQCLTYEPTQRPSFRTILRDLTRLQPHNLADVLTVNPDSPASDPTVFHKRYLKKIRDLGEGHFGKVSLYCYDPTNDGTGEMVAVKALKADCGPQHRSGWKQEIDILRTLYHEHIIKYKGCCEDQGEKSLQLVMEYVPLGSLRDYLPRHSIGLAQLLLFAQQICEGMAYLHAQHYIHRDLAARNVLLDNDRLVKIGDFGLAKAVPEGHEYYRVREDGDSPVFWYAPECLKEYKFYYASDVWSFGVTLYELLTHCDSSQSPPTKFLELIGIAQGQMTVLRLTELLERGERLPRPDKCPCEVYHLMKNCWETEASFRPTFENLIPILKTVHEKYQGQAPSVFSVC
Outline: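 Competition binding screen (KINOMEscan) at 0.5 μM; primary binding read out as % of control, lower values indicating stronger interaction.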

[7] = tested on: MOLT-4; experiment: Growth inhibition of human MOLT4 cells after 48 hrs by MTT assay; format: functional; details: MOLT-4, 48 h; outline: as §1
[8] = tested on: HCT-116; experiment: Growth inhibition of human HCT116 cells after 48 hrs by MTT assay; format: functional; details: HCT-116, 48 h; outline: as §1
[9] = Growth inhibition of human NCI-H322 cells after 48 hrs by MTT assay; format: functional; details: NCI-H322, 48 h; outline: as §1
[10] = tested on: NCI-H522; experiment: Growth inhibition of human NCI-H522 cells after 48 hrs by MTT assay; format: functional; details: NCI-H522, 48 h; outline: as §1
[11] = tested on: HOP-62; experiment: Growth inhibition of human HOP62 cells after 48 hrs by MTT assay; format: functional; details: HOP-62, 48 h; outline: as §1
[12] = Growth inhibition of HGF after 48 hrs by MTT assay; format: cell-based; details: human, HGF cells
[13] = tested on: MIA PaCa-2; experiment: Cell cycle arrest in human MIAPaCa2 cells assessed as accumulation at S phase at 1.5 uM after 24 hrs by propidium iodide staining-based flow cytometric method (reference value: 33%); format: functional
[14] = tested on: MIA PaCa-2; experiment: Induction of apoptosis in human MIAPaCa2 cells assessed as formation of apoptotic bodies after 24 hrs by scanning electron microscopy; format: functional, cell-based
Outline: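 Cells exposed to different compound concentrations for 24 h on coverslips, fixed in 2.5% glutaraldehyde in 0.1 M phosphate buffer pH 7.2 (4 °C, 24 h), postfixed in 1% OsO4 4 h, ethanol-dehydrated, critical-point dried with HMDS, gold-coated, imaged at 20 kV.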

[15] = Thermodynamic equilibrium solubility of compound in water after 5 hrs by shake flask method; format: physicochemical; details: read-out: Therm_solubility
[16] = n-octanol-water partition co-efficient, log P of compound by shake flask method; format: physicochemical
[17] = Chemical stability of compound in hydrochloric acid buffer at pH 1.2 assessed as parent compound remaining at 120 ug/ml after 24 hrs by HPLC method; format: physicochemical; details: read-out: Stability
[18] = Chemical stability of compound in phosphate buffer at pH 4 assessed as parent compound remaining at 120 ug/ml after 24 hrs by HPLC method; format: physicochemical; details: read-out: Stability
[19] = Chemical stability of compound in phosphate buffered saline at pH 6.8 assessed as parent compound remaining at 120 ug/ml after 24 hrs by HPLC method; format: physicochemical; details: read-out: Stability
[20] = Chemical stability of compound in SGF at pH 1.2 assessed as parent compound remaining after 8 hrs by HPLC method; format: physicochemical; details: read-out: Stability
[21] = Half life in mouse liver microsomes at 100 uM after 30 mins by LC-MS/MS analysis; format: ADME, microsome
Outline: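 Parent loss followed over time to give half-life, with NADPH as cofactor for microsomal phase I metabolism.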

[22] = Half life in dog liver microsomes at 100 uM after 30 mins by LC-MS/MS analysis; format: ADME, Canis lupus familiaris, microsome
[23] = Intrinsic clearance in mouse liver microsomes assessed per mg of protein at 100 uM after 30 mins by LC-MS/MS analysis; format: ADME, microsome; details: read-out: CLH
[24] = Half life in rat hepatocytes at 3 uM after 180 mins by LC-MS/MS analysis; format: ADME, cell-based, Hepatocyte
[25] = Half life in human hepatocytes at 3 uM after 180 mins by LC-MS/MS analysis; format: ADME, cell-based, Hepatocyte
[26] = Intrinsic clearance in human hepatocytes assessed per million cells at 3 uM after 180 mins by LC-MS/MS analysis; format: ADME, cell-based, Hepatocyte; details: read-out: CLH
Outline: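 Intrinsic clearance obtained from substrate disappearance over time, reported per mg protein (microsomes, S9) or per 10^6 cells (hepatocytes).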

[27] = Intrinsic clearance in monkey liver S9 fraction assessed per mg of protein preincubated for 5 mins followed by NADPH addition measured after 30 mins by LC-MS/MS analysis; format: ADME, tissue-based, Macaca mulatta; details: rhesus monkey, s9, 0.5 h
[28] = Cmax in BALB/c mouse at 10 mg/kg, po by LC-MS/MS analysis; format: ADME, organism-based; parameters: dose 10 mg/kg, route oral; details: in vivo
[29] = Half life in BALB/c mouse at 3 mg/kg, po by LC-MS/MS analysis; format: ADME, organism-based; details: in vivo
[30] = Tmax in Sprague-Dawley rat at 3 mg/kg, po by LC-MS/MS analysis; format: ADME, organism-based; details: in vivo
[31] = Half life in Sprague-Dawley rat at 10 mg/kg, po by LC-MS/MS analysis; format: ADME, organism-based; details: in vivo
[32] = Pancreas to plasma partition coefficient, Kp of the compound in Sprague-Dawley rat at 30 mg/kg, po measured at 1 hr; format: ADME, organism-based; details: pancreas and plasma
[33] = tested on: Lung; experiment: Drug uptake in BALB/c mouse lung at 30 mg/kg, po after 8 hrs; format: ADME, organism-based; details: in vivo
[34] = tested on: MIA PaCa-2; experiment: Antitumor activity against human MIAPaCa2 cells xenografted in CD1 nude mouse assessed as tumor growth inhibition at 50 mg/kg, po qd administered on day 10 to 25 post tumor inoculation relative to control; format: functional; details: MIA PaCa-2, po, 240 h, read-out: TGI
[35] = tested on: HCT-116; experiment: Antitumor activity against human HCT116 cells xenografted in CD1 nude mouse assessed as tumor growth inhibition at 50 mg/kg, po qd administered on day 10 to 25 post tumor inoculation relative to control; format: functional; details: HCT-116, po, 240 h, read-out: TGI
[36] = tested on: Mus musculus; experiment: Toxicity in CD1 nude mouse xenografted with human MIAPaCa2 cells assessed as mortality at 50 mg/kg, po qd administered on day 10 to 25 post tumor inoculation; format: organism-based; details: in vivo
[37] = Efflux ratio of apparent permeability across basolateral to apical side over apical to basolateral side in human Caco2 cells after 90 mins by LC-MS/MS analysis; format: ADME, cell-based; details: Caco-2
Outline: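 Caco-2 monolayers cultured for 21 days. Test compound applied in HBSS buffer with 10 mM HEPES. Samples drawn from both the apical and basolateral chambers.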

[38] = Acute toxicity in po dosed Wistar rat assessed as mortality; format: organism-based; details: in vivo

For `CN1CC[C@H](c2c(O)cc(O)c3c(=O)cc(/C=C/c4c(Cl)cccc4Cl)oc23)[C@H](O)C1`, which inhibition [1] is on record?
Its inhibition is 90%.

And the GI50 [2]?
The GI50 was 1 µM.

What about the GI50 [3] of the same compound?
The GI50 was 4 µM.

And the Ratio IC50 [4]?
The Ratio IC50 was 7.

What about the IC50 [5] of the same compound?
The IC50 was 0.0155 µM.

What about the inhibition [6] of the same compound?
The inhibition was greater than 98%.

And the GI50 [7]?
The GI50 was 0.5 µM.

What about the GI50 [8] of the same compound?
The GI50 was 5 µM.

And the GI50 [9]?
Its GI50 is 2 µM.

And the GI50 [10]?
Its GI50 is 5 µM.

And the GI50 [11]?
The GI50 was 7 µM.

And the GI50 at 48 h [12]?
Its GI50 at 48 h is 18 µM.

And the Activity [13]?
The Activity was 33%.

And the Activity [14]?
Its Activity is “Active”.

And the solubility thermodynamic at 5 h [15]?
The solubility thermodynamic at 5 h was 20.3 µg/mL (≈ 43.9 µM).

And the logP [16]?
The logP was 3.09.

And the remaining at 24 h, 120 ug/ml [17]?
The remaining at 24 h, 120 ug/ml was 100%.

And the remaining at 24 h, 120 ug/ml [18]?
The remaining at 24 h, 120 ug/ml was 100%.

And the remaining at 24 h, 120 ug/ml [19]?
Its remaining at 24 h, 120 ug/ml is 81%.

And the remaining at 8 h [20]?
Its remaining at 8 h is 100%.

What about the half-life at 100 µM [21] of the same compound?
Its half-life at 100 µM is greater than 0.5 h.

And the half-life at 100 µM [22]?
Its half-life at 100 µM is 0.4 h.

What about the microsomal CLint at 100 µM [23] of the same compound?
Its microsomal CLint at 100 µM is less than 8.8 µL/min/mg.

What about the half-life at 3 µM [24] of the same compound?
The half-life at 3 µM was 6.27 h.

What about the half-life at 3 µM [25] of the same compound?
Its half-life at 3 µM is 12.1 h.

What about the hepatocyte CLint at 3 µM [26] of the same compound?
Its hepatocyte CLint at 3 µM is 4.8 µL/min/1e6 cells.

And the CLint [27]?
The CLint was 25 µL/min/mg.

What about the Cmax [28] of the same compound?
Its Cmax is 670 to 1290 nM.

What about the half-life [29] of the same compound?
Its half-life is 3.09 h.

And the Tmax [30]?
Its Tmax is 0.5 h.

What about the half-life [31] of the same compound?
Its half-life is 5.16 h.

What about the Kp at 1 h [32] of the same compound?
Its Kp at 1 h is 4.1.

What about the Drug uptake [33] of the same compound?
Its Drug uptake is “Active”.

And the inhibition in vivo at 50 mg/kg [34]?
The inhibition in vivo at 50 mg/kg was 40 to 52%.

What about the inhibition in vivo at 50 mg/kg [35] of the same compound?
The inhibition in vivo at 50 mg/kg was 40 to 52%.

And the Activity [36]?
Its Activity is “Non-Toxic”.

And the efflux ratio at 1.5 h [37]?
The efflux ratio at 1.5 h was 1.8.

What about the LD50 [38] of the same compound?
The LD50 was 1000 mg/kg.
